# Measured values reported in ChEMBL document CHEMBL1140861, “Short antisense oligonucleotides with novel 2'-4' conformationaly restricted nucleoside analogues show improved potency without increased toxicity in animals” (J Med Chem, 2009).
# The source made the active and inactive calls. The calls are words filed in the database; no cut-off is given here.
# Assays:
# Mus musculus [1] = experiment: Reduction of PTEN mRNA level in ip dosed BALB/c mouse liver administered twice a week for 3 weeks measured after 72 hrs of last dose; assay type: functional
# How it was run: (§1)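 Male Balb/c mice, 6 weeks old, dosed ip twice weekly for 3 weeks at 0.5, 1.5, 4.7 and 15 mg/kg (two ASOs) or 0.7, 2.3, 7.2 and 23 mg/kg (MOE control); sacrificed 72 h after last dose; ALT, liver PTEN mRNA, liver and spleen weights and body weight gain assessed; ED50 derived; errors as sd.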
# Mus musculus [2] = experiment: Hepatotoxicity in BALB/c mouse assessed as increase in liver ALT level at 0.5 mg/kg, ip administered twice a week for 3 weeks measured after 72 hrs of last dose; assay type: toxicity, organism-based; parameters: dose 0.5 mg/kg, route intraperitoneal; conditions: in vivo; how it was run: as §1
# Mus musculus [3] = experiment: Hepatotoxicity in BALB/c mouse assessed as increase in liver ALT level at 23 mg/kg, ip administered twice a week for 3 weeks measured after 72 hrs of last dose; assay type: toxicity, organism-based; parameters: dose 23 mg/kg, route intraperitoneal; conditions: in vivo; how it was run: as §1
# Mus musculus [4] = experiment: Hepatotoxicity in BALB/c mouse assessed as increase in liver ALT level at 7.2 mg/kg, ip administered twice a week for 3 weeks measured after 72 hrs of last dose; assay type: toxicity, organism-based; parameters: dose 7.2 mg/kg, route intraperitoneal; conditions: in vivo; how it was run: as §1
# Mus musculus [5] = experiment: Hepatotoxicity in BALB/c mouse assessed as increase in liver ALT level at 2.3 mg/kg, ip administered twice a week for 3 weeks measured after 72 hrs of last dose; assay type: toxicity, organism-based; parameters: dose 2.3 mg/kg, route intraperitoneal; conditions: in vivo; how it was run: as §1
# Mus musculus [6] = experiment: Hepatotoxicity in BALB/c mouse assessed as increase in liver ALT level at 1.5 mg/kg, ip administered twice a week for 3 weeks measured after 72 hrs of last dose; assay type: toxicity, organism-based; parameters: dose 1.5 mg/kg, route intraperitoneal; conditions: in vivo; how it was run: as §1
# Mus musculus [7] = experiment: Hepatotoxicity in BALB/c mouse assessed as increase in liver ALT level at 4.7 mg/kg, ip administered twice a week for 3 weeks measured after 72 hrs of last dose; assay type: toxicity, organism-based; parameters: dose 4.7 mg/kg, route intraperitoneal; conditions: in vivo; how it was run: as §1
# Mus musculus [8] = experiment: Hepatotoxicity in BALB/c mouse assessed as increase in liver ALT level at 15 mg/kg, ip administered twice a week for 3 weeks measured after 72 hrs of last dose; assay type: toxicity, organism-based; parameters: dose 15 mg/kg, route intraperitoneal; conditions: in vivo; how it was run: as §1
# Mus musculus [9] = experiment: Hepatotoxicity in BALB/c mouse assessed as increase in liver ALT level at 0.7 mg/kg, ip administered twice a week for 3 weeks measured after 72 hrs of last dose; assay type: toxicity, organism-based; parameters: dose 0.7 mg/kg, route intraperitoneal; conditions: in vivo; how it was run: as §1
# Mus musculus [10] = experiment: Toxicity in BALB/c mouse assessed as reduction in body weight at 0.5 mg/kg, ip administered twice a week for 3 weeks measured after 72 hrs of last dose; assay type: organism-based; parameters: dose 0.5 mg/kg, route intraperitoneal; conditions: in vivo; how it was run: as §1
# Mus musculus [11] = experiment: Toxicity in BALB/c mouse assessed as reduction in body weight at 1.5 mg/kg, ip administered twice a week for 3 weeks measured after 72 hrs of last dose; assay type: organism-based; parameters: dose 1.5 mg/kg, route intraperitoneal; conditions: in vivo; how it was run: as §1
# Mus musculus [12] = experiment: Toxicity in BALB/c mouse assessed as reduction in body weight at 4.7 mg/kg, ip administered twice a week for 3 weeks measured after 72 hrs of last dose; assay type: organism-based; parameters: dose 4.7 mg/kg, route intraperitoneal; conditions: in vivo; how it was run: as §1
# Mus musculus [13] = experiment: Toxicity in BALB/c mouse assessed as reduction in body weight at 15 mg/kg, ip administered twice a week for 3 weeks measured after 72 hrs of last dose; assay type: organism-based; parameters: dose 15 mg/kg, route intraperitoneal; conditions: in vivo; how it was run: as §1
# Mus musculus [14] = experiment: Hepatotoxicity in BALB/c mouse assessed as increase in liver ALT level at 60 mg/kg, ip after 72 hrs; assay type: toxicity, organism-based; parameters: dose 60 mg/kg, route intraperitoneal; conditions: in vivo
# Mus musculus [15] = species: Mus musculus; experiment: Binding affinity to mouse PTEN mRNA assessed as melting temperature
# How it was run: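 Tm of ASO–RNA duplex, i.e. melting temperature of the ASO hybridised to its complementary RNA.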
# bEND = experiment: Reduction in mouse PTEN mRNA level expressed in mouse bEND cells; assay type: functional, cell-based
# How it was run: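 bEND mouse brain endothelial cells transfected with ASO using lipofectin; PTEN mRNA reduction measured over a dose range; IC50 taken from dose-response curves.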
# Mus musculus [16] = experiment: Reduction of PTEN mRNA level in ip dosed BALB/c mouse liver after 72 hrs; assay type: functional
# Mus musculus [17] = experiment: Reduction of PTEN mRNA level in BALB/c mouse liver at 37 mg/kg, ip after 72 hrs; assay type: functional, organism-based; parameters: dose 37 mg/kg
# Mus musculus [18] = experiment: Reduction of PTEN mRNA level in BALB/c mouse liver at 60 mg/kg, ip after 72 hrs; assay type: functional, organism-based; parameters: dose 60 mg/kg
# Mus musculus [19] = experiment: Reduction of PTEN level in ip dosed BALB/c mouse liver at 37 mg/kg by Western blot analysis; assay type: functional, organism-based; parameters: dose 37 mg/kg
# Mus musculus [20] = experiment: Hepatotoxicity in ip dosed BALB/c mouse assessed as increase in liver ALT level at 5 to 10 times of ED50 after 72 hrs; assay type: toxicity, organism-based; conditions: in vivo
# Mus musculus [21] = experiment: Metabolic stability in BALB/c mouse liver assessed as antisense oligonucleotide level at 18 mg/kg; assay type: ADME, organism-based; parameters: dose 18 mg/kg; conditions: in vivo
# Mus musculus [22] = experiment: Reduction of PTEN mRNA level in BALB/c mouse liver at 32 mg/kg, ip after 72 hrs; assay type: functional, organism-based; parameters: dose 32 mg/kg
# How it was run: (§2)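 Balb/c mice, 6 weeks old, n = 4 per dose group, single ip doses of 32, 66 or 100 mg/kg; killed 72 h after administration; serum ALT and liver PTEN mRNA quantified after sacrifice; errors as sd.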
# Mus musculus [23] = experiment: Reduction of PTEN mRNA level in BALB/c mouse liver at 66 mg/kg, ip after 72 hrs; assay type: functional, organism-based; parameters: dose 66 mg/kg; how it was run: as §2
# Mus musculus [24] = experiment: Reduction of PTEN mRNA level in BALB/c mouse liver at 100 mg/kg, ip after 72 hrs; assay type: functional; how it was run: as §2
# Mus musculus [25] = experiment: Hepatotoxicity in BALB/c mouse assessed as increase in liver ALT level at 32 mg/kg, ip after 72 hrs; assay type: toxicity, organism-based; parameters: dose 32 mg/kg, route intraperitoneal; conditions: in vivo; how it was run: as §2
# Mus musculus [26] = experiment: Hepatotoxicity in BALB/c mouse assessed as increase in liver ALT level at 66 mg/kg, ip after 72 hrs; assay type: toxicity, organism-based; parameters: dose 66 mg/kg, route intraperitoneal; conditions: in vivo; how it was run: as §2
# Mus musculus [27] = experiment: Hepatotoxicity in BALB/c mouse assessed as increase in liver ALT level at 100 mg/kg, ip after 72 hrs; assay type: toxicity, organism-based; parameters: dose 100 mg/kg, route intraperitoneal; conditions: in vivo; how it was run: as §2
smiles,measurement,setting,value
COCCO[C@@H]1[C@H](O)[C@@H](COP(O)(=S)O[C@H]2[C@@H](OCCOC)[C@H](n3cc(C)c(=O)[nH]c3=O)O[C@@H]2COP(O)(=S)O[C@H]2[C@@H](OCCOC)[C@H](n3cnc4c(=O)[nH]c(N)nc43)O[C@@H]2COP(O)(=S)O[C@H]2[C@@H](OCCOC)[C@H](n3cc(C)c(N)nc3=O)O[C@@H]2COP(O)(=S)O[C@H]2[C@@H](OCCOC)[C@H](n3cc(C)c(=O)[nH]c3=O)O[C@@H]2COP(O)(=S)O[C@H]2[C@@H](O)[C@H](n3cnc4c(N)ncnc43)O[C@@H]2COP(O)(=S)O[C@H]2[C@@H](O)[C@H](n3cnc4c(=O)[nH]c(N)nc43)O[C@@H]2COP(O)(=S)O[C@H]2[C@@H](O)[C@H](n3cc(C)c(N)nc3=O)O[C@@H]2COP(O)(=S)O[C@H]2[C@@H](O)[C@H](n3cc(C)c(N)nc3=O)O[C@@H]2COP(O)(=S)O[C@H]2C[C@H](n3cc(C)c(=O)[nH]c3=O)O[C@@H]2COP(O)(=S)O[C@H]2[C@@H](O)[C@H](n3cc(C)c(N)nc3=O)O[C@@H]2COP(O)(=S)O[C@H]2C[C@H](n3cc(C)c(=O)[nH]c3=O)O[C@@H]2COP(O)(=S)O[C@H]2[C@@H](O)[C@H](n3cnc4c(=O)[nH]c(N)nc43)O[C@@H]2COP(O)(=S)O[C@H]2[C@@H](O)[C@H](n3cnc4c(=O)[nH]c(N)nc43)O[C@@H]2COP(O)(=S)O[C@H]2[C@@H](O)[C@H](n3cnc4c(N)ncnc43)O[C@@H]2COP(O)(=S)O[C@H]2[C@@H](OCCOC)[C@H](n3cc(C)c(=O)[nH]c3=O)O[C@@H]2COP(O)(=S)O[C@H]2[C@@H](OCCOC)[C@H](n3cc(C)c(=O)[nH]c3=O)O[C@@H]2COP(O)(=S)O[C@H]2[C@@H](OCCOC)[C@H](n3cc(C)c(=O)[nH]c3=O)O[C@@H]2COP(O)(=S)O[C@H]2[C@@H](OCCOC)[C@H](n3cnc4c(=O)[nH]c(N)nc43)O[C@@H]2COP(O)(=S)O[C@H]2[C@@H](OCCOC)[C@H](n3cnc4c(N)ncnc43)O[C@@H]2CO)O[C@H]1n1cc(C)c(N)nc1=O (stereo partly specified),ED50,Mus musculus [1],9.5 mg/kg
same,Activity,Mus musculus [2],Non-toxic
same,Activity,Mus musculus [3],Non-toxic
same,Activity,Mus musculus [4],Non-toxic
same,Activity,Mus musculus [5],Non-toxic
same,Activity,Mus musculus [6],Non-toxic
same,Activity,Mus musculus [7],Non-toxic
same,Activity,Mus musculus [8],Non-toxic
same,Activity,Mus musculus [9],Non-toxic
same,Activity,Mus musculus [10],Non-toxic
same,Activity,Mus musculus [11],Non-toxic
same,Activity,Mus musculus [12],Non-toxic
same,Activity,Mus musculus [13],Non-toxic
same,Activity,Mus musculus [14],Non-toxic
same,Tm,Mus musculus [15],67.9 °C
same,IC50,bEND,6.2 nM
same,ED50,Mus musculus [16],36 mg/kg
same,Activity,Mus musculus [17],Active
same,Activity,Mus musculus [18],Active
same,Activity,Mus musculus [19],Active
Cc1cn([C@@H]2O[C@@]3(COP(O)(=S)O[C@H]4[C@H]5OC[C@]4(COP(O)(=S)O[C@H]4C[C@H](n6cc(C)c(=O)[nH]c6=O)O[C@@H]4COP(O)(=S)O[C@H]4[C@@H](O)[C@H](n6cnc7c6N=CNC7N)O[C@@H]4COP(O)(=S)O[C@H]4[C@@H](O)[C@H](n6cnc7c(=O)[nH]c(N)nc76)O[C@@H]4COP(O)(=S)O[C@H]4[C@@H](O)[C@H](n6ccc(N)nc6=O)O[C@@H]4COP(O)(=S)O[C@H]4[C@@H](O)[C@H](n6cnc7c(N)ncnc76)O[C@@H]4COP(O)(=S)O[C@H]4[C@@H](O)[C@H](n6ccc(N)nc6=O)O[C@@H]4COP(O)(=S)O[C@H]4[C@@H](O)[C@H](n6cc(C)c(=O)[nH]c6=O)O[C@@H]4COP(O)(=S)O[C@H]4[C@@H](O)[C@H](n6cnc7c(=O)[nH]c(N)nc76)O[C@@H]4COP(O)(=S)O[C@H]4[C@@H](O)[C@H](n6cnc7c(=O)[nH]c(N)nc76)O[C@@H]4COP(O)(=S)O[C@H]4[C@@H](O)[C@H](n6ccc(N)nc6=O)O[C@@H]4COP(O)(=S)O[C@H]4[C@H]6OC[C@]4(COP(O)(=S)O[C@H]4[C@H]7OC[C@]4(CO)O[C@H]7n4cc(C)c(=O)[nH]c4=O)O[C@H]6n4cc(C)c(N)nc4=O)O[C@H]5n4cc(C)c(=O)[nH]c4=O)CO[C@@H]2[C@@H]3O)c(=O)nc1N (stereo partly specified),ED50,Mus musculus [1],2.1 mg/kg
same,Activity,Mus musculus [20],Toxic
same,Activity,Mus musculus [14],Non-toxic
same,Tm,Mus musculus [15],60.6 °C
same,IC50,bEND,4.9 nM
same,ED50,Mus musculus [16],6 mg/kg
same,Activity,Mus musculus [17],Active
same,Activity,Mus musculus [18],Active
same,Activity,Mus musculus [19],Active
same,Stability,Mus musculus [21],25 µg/g
same,Activity,Mus musculus [22],Active
same,Activity,Mus musculus [23],Active
same,Activity,Mus musculus [24],Active
same,Activity,Mus musculus [25],Non-toxic
same,Activity,Mus musculus [26],Toxic
same,Activity,Mus musculus [27],Toxic
